From ChEMBL document CHEMBL3351561, “Discovery of 9-(1-anilinoethyl)-2-morpholino-4-oxo-pyrido[1,2-a]pyrimidine-7-carboxamides as PI3Kβ/δ inhibitors for the treatment of PTEN-deficient tumours” (Bioorg Med Chem Lett, 2014)
In brackets after ≈: the same amount, converted by molar mass.

Experiments:
[1] = biological target: T1, Phosphatidylinositol 4,5-bisphosphate 3-kinase catalytic subunit beta isoform (Homo sapiens, UniProt P42338); test: Inhibition of PI3Kbeta in human MAD-MB-468 cells assessed as inhibition of Ser473 Akt phosphorylation by cellular potency assay
[2] = Buffer/octanol partition coefficient, log D of the compound at pH 7.4 by shake flask method; type: physicochemical
Method in brief: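 LogD at pH 7.4 was measured by shake-flask with a buffer/octanol volume ratio of 100:1.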

[3] = Intrinsic clearance in human hepatocytes measured per 10^6 cells; type: ADME, cell-based, Hepatocyte; details: read-out: CLH
Method in brief: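 Intrinsic clearance was measured in human hepatocytes and is expressed in µL/min/10^6 cells.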

[4] = Solubility of the compound in phosphate buffer at pH 7.4; type: physicochemical
Method in brief: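 Solubility was measured from solid material in phosphate buffer at pH 7.4.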

[5] = Apparent permeability from apical (pH 6.5) to […] of human Caco2 cells; type: ADME, cell-based; details: Caco-2, pH 6.5
Homo sapiens [6] = species on record: Homo sapiens; test: Ratio of IC50 for human recombinant PI3Kalpha to IC50 human recombinant PI3Kbeta
Method in brief: (§1)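 Ratio is taken from enzyme IC50 values, each the geometric mean of 3 or more determinations. In the PI3Kβ enzyme assay, functional enzyme concentration was measured experimentally. The tight-binding limit, half that concentration, is 10 nM, so β IC50 values near that floor set a cap on the ratio.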

Homo sapiens [7] = species on record: Homo sapiens; test: Ratio of IC50 for human recombinant PI3Kgamma to IC50 human recombinant PI3Kbeta; method in brief: as §1
[8] = biological target: T2, Phosphatidylinositol 4,5-bisphosphate 3-kinase catalytic subunit alpha isoform (Homo sapiens, UniProt P42336); test: Inhibition of human recombinant PI3Kalpha assessed as depletion of ATP substrate by Ultra Glo luciferase assay
Method in brief: (§2)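 Enzyme IC50s are reported as the geometric mean of 3 or more values.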

[9] = biological target: T1, Phosphatidylinositol 4,5-bisphosphate 3-kinase catalytic subunit beta isoform; test: Inhibition of human recombinant PI3Kbeta assessed as depletion of ATP substrate by Ultra Glo luciferase assay; method in brief: as §2
[10] = biological target: Phosphatidylinositol 4,5-bisphosphate 3-kinase catalytic subunit gamma isoform (Homo sapiens, UniProt P48736); test: Inhibition of human recombinant PI3Kgamma assessed as depletion of ATP substrate by Ultra Glo luciferase assay; method in brief: as §2
[11] = biological target: T3, Phosphatidylinositol 4,5-bisphosphate 3-kinase catalytic subunit delta isoform (Homo sapiens, UniProt O00329); test: Inhibition of human recombinant PI3Kdelta assessed as depletion of ATP substrate by Ultra Glo luciferase assay; method in brief: as §2
T3 sequence (O00329 whole entry): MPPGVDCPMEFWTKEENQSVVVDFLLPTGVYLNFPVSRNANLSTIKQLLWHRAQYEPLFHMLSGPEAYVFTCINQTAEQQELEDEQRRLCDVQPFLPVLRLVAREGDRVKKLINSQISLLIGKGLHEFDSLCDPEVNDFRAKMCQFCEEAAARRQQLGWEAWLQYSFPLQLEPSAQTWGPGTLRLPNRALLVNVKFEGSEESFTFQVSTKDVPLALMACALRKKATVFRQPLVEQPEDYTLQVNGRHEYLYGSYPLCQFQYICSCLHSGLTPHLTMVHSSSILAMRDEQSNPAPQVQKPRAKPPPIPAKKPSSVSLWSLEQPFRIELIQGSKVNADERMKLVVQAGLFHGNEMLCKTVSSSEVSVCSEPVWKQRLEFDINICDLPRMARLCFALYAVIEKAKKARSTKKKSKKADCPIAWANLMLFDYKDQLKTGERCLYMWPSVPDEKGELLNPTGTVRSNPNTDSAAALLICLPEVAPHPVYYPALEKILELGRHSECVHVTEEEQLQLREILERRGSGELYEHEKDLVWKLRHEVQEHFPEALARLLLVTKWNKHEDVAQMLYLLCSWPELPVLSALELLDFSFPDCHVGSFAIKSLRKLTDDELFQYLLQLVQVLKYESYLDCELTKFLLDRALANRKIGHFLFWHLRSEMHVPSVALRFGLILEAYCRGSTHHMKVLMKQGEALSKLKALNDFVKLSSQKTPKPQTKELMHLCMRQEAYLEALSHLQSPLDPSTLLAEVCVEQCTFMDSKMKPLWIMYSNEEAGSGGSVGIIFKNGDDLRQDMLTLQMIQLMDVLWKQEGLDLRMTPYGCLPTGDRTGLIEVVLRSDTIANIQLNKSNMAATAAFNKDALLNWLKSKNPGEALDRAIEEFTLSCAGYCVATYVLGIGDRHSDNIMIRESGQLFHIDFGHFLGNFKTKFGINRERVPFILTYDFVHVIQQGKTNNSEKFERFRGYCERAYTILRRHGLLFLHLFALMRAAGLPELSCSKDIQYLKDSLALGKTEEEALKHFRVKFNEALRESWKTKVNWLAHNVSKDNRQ

[12] = biological target: T2, Phosphatidylinositol 4,5-bisphosphate 3-kinase catalytic subunit alpha isoform; test: Inhibition of PI3Kalpha in human BT474 cells assessed as inhibition of […] Akt phosphorylation after 2 hrs by fluorescence assay; type: cell-based, BT-474
Method in brief: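 BT474 cells were seeded in DMEM with 10% FCS and 1% glutamine and left to adhere overnight, then treated with compound in DMSO for 2 h at 37 °C and 5% CO2. Cells were lysed with a phosphatase/protease-inhibitor buffer. Lysate was captured on anti-total-Akt plates, probed with anti-phospho-Akt Thr308 and an HRP secondary, and read by fluorescence (ex 325/em 420 nm). Values are the geometric mean of ≥2 determinations.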

Homo sapiens [13] = species on record: Homo sapiens; test: Ratio of IC50 for PI3Kalpha human BT474 cells to IC50 PI3Kbeta in human […] cells
[14] = Ratio of total plasma concentration in PTEN-null human PC3 cells xenografted in SCID mouse at 50 mg/kg, po single dose at 0.5 hrs to IC50 for PI3Kbeta in human […] cells; design: species or system PC-3
Method in brief: (§3)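 SCID mice bearing PTEN-null PC3 prostate tumour xenografts got a single oral dose given as a suspension. Total plasma concentration was measured at the sampled time points (0.5, 4 or 8 h). The value is the […] cover over the PI3Kβ cellular IC50, which comes from inhibition of Ser473 Akt phosphorylation in PTEN-null MDA-MB-468 breast adenocarcinoma cells.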

[15] = Ratio of total plasma concentration in PTEN-null human PC3 cells xenografted in SCID mouse at 50 mg/kg, po single dose at 4 hrs to IC50 for PI3Kbeta in human […] cells; design: species or system PC-3; method in brief: as §3
[16] = Fraction unbound in mouse plasma; type: ADME, cell-free
Method in brief: (§4)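 Protein binding was measured in nude mouse plasma and in human plasma and is expressed as fraction unbound (%).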

[17] = Fraction unbound in human plasma; type: ADME, cell-free; method in brief: as §4
[18] = Clearance in mouse plasma at 5 umol/kg, iv and 30 umol/kg, po; type: ADME, organism-based
Method in brief: (§5)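 […] mice were dosed at 5 µmol/kg i.v. and 30 µmol/kg p.o. Clearance is given in mL/min/kg and oral bioavailability in %.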

[19] = Bioavailability in mouse plasma at 5 umol/kg, iv and 30 umol/kg, po; type: ADME, organism-based; method in brief: as §5
Mus musculus [20] = test: Inhibition of Akt phosphorylation in SCID mouse xenografted with PTEN-null human PC3 cells at 50 mg/kg, po measured after 30 mins; type: functional; details: PC-3, 0.5 h
Method in brief: (§6)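 SCID mice carrying PTEN-null PC3 prostate xenografts received a single oral dose as a suspension (50, 100 or 200 mg/kg).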

Mus musculus [21] = test: Inhibition of Akt phosphorylation in SCID mouse xenografted with PTEN-null human PC3 cells at 50 mg/kg, po measured after 4 hrs; type: functional; details: PC-3, 4 h; method in brief: as §6
[22] = Total plasma concentration in SCID mouse xenografted with PTEN-null human PC3 cells at 50 mg/kg, po measured after 30 mins; type: ADME, organism-based, PC-3; design: dose 50 mg/kg, route oral
Method in brief: (§7)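 Total plasma concentration was measured in SCID mice carrying PC3 xenografts after a single oral dose given as a suspension (50, 100 or 200 mg/kg). Samples were taken at 0.5 to 8 h.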

[23] = Total plasma concentration in SCID mouse xenografted with PTEN-null human PC3 cells at 50 mg/kg, po measured after 4 hrs; type: ADME, organism-based, PC-3; design: dose 50 mg/kg, route oral; method in brief: as §7

T2 sequence (P42336 whole entry, canonical isoform): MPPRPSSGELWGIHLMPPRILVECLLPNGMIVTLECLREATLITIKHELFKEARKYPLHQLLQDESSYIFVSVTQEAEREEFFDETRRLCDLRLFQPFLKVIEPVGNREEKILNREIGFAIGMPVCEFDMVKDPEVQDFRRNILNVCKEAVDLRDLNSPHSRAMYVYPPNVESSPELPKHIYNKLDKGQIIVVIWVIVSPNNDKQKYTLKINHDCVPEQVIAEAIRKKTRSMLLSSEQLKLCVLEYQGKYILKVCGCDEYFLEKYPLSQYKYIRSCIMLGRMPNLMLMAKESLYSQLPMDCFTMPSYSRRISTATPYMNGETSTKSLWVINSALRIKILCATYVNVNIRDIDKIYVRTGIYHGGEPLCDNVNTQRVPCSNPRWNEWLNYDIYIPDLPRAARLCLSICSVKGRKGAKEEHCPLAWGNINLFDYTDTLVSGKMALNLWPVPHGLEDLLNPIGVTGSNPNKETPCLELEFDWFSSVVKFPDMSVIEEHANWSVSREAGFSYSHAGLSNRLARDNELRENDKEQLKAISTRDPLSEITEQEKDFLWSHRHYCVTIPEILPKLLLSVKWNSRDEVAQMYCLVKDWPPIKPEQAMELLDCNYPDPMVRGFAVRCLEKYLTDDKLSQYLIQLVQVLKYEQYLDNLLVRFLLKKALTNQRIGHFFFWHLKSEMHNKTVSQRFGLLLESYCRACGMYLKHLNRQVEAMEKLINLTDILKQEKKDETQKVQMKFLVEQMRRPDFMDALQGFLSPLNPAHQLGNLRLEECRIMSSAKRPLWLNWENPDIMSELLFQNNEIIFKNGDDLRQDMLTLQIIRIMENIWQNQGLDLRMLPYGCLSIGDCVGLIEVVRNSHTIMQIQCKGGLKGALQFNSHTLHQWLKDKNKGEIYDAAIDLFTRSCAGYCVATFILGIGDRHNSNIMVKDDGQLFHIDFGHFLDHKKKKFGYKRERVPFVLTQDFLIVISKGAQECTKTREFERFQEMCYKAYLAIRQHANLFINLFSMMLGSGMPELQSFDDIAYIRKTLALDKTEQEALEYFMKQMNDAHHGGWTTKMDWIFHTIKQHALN
Phosphatidylinositol 4,5-bisphosphate 3-kinase catalytic subunit gamma isoform, sequence (P48736 whole entry, canonical isoform): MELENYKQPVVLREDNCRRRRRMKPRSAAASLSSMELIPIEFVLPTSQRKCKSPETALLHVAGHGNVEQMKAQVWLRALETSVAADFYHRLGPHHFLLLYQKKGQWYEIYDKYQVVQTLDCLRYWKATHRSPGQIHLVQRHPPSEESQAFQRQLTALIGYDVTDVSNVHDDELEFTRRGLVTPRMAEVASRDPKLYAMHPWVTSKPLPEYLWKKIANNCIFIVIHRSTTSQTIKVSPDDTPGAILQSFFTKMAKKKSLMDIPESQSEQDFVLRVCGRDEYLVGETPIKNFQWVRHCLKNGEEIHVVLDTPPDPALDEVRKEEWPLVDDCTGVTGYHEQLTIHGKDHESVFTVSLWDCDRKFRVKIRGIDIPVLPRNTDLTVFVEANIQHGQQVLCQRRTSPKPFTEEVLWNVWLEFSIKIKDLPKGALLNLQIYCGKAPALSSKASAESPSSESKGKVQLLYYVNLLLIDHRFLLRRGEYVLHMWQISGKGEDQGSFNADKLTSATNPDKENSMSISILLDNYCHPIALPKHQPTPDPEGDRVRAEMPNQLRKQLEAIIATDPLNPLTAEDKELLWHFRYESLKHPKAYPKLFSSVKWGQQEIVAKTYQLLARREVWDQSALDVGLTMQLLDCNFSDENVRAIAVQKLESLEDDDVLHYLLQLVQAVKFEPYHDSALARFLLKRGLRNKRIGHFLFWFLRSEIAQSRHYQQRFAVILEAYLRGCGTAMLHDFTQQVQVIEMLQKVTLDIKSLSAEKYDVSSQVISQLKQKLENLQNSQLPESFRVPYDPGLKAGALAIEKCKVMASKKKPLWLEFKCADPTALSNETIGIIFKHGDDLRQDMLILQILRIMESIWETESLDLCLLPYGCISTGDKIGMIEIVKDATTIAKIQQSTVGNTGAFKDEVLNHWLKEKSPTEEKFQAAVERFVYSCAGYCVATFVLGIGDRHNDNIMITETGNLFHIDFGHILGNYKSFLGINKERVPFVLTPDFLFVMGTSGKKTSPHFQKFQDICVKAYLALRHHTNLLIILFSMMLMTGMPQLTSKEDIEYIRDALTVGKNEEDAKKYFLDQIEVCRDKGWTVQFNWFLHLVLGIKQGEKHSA
T1 sequence (P42338 whole entry, canonical isoform): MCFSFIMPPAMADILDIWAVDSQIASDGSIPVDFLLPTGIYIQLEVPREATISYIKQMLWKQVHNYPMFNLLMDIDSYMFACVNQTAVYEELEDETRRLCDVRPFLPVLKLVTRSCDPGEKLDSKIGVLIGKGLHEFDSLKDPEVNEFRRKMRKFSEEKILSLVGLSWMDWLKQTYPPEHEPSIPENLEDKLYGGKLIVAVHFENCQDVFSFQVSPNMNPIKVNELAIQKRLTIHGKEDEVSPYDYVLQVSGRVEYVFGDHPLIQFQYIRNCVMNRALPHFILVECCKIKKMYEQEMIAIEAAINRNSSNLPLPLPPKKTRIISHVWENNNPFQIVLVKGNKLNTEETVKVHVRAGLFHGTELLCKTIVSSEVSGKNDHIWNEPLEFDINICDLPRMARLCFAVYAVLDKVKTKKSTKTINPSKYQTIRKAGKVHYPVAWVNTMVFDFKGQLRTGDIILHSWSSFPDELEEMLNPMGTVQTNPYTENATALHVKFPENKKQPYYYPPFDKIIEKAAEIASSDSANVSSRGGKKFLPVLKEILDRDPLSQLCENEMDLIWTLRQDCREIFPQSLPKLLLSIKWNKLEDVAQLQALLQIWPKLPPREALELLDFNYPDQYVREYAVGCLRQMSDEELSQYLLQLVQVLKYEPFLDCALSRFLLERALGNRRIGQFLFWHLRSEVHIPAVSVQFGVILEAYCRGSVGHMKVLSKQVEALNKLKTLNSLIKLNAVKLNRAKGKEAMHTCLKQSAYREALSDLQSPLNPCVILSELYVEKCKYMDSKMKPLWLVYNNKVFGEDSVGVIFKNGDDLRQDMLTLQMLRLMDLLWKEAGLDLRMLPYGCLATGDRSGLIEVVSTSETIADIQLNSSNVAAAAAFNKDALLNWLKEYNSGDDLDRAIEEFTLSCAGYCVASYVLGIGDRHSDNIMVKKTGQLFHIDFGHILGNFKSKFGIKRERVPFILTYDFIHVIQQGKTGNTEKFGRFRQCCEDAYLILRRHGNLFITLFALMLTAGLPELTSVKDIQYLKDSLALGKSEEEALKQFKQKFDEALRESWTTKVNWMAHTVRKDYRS

IC50 [1] [nM]	logD [2]	hepatocyte CLint [3] [µL/min/1e6 cells]	solubility [4] [µM]	Papp A→B [5] [×10⁻⁶ cm/s]	Structure (SMILES)	other results
25	2.7	6	316 (≈ 158 µg/mL)		C[C@@H](Nc1cc(F)cc(F)c1)c1cc(C(=O)N2CCOCC2)cn2c(=O)cc(N3CCOCC3)nc12	
29	2.6	6	> 1500	9	C[C@@H](Nc1cc(F)cc(F)c1)c1cc(C(=O)N2CCN(C)CC2)cn2c(=O)cc(N3CCOCC3)nc12	
17					Cc1cc(C(C)Nc2cccc(Cl)c2)c2nc(N3CCOCC3)cc(=O)n2c1 (stereo unspecified)	
9					Cc1cc(C(C)Nc2cc(F)cc(F)c2)c2nc(N3CCOCC3)cc(=O)n2c1 (stereo unspecified)	
75					CC(Nc1ccc(Cl)cc1)c1cc(C(=O)NCCN(C)C)cn2c(=O)cc(N3CCOCC3)nc12 (racemic)	
39		45	23 (≈ 10.1 µg/mL)	39	CC(Nc1cccc(F)c1)c1cc(C(=O)N(C)C)cn2c(=O)cc(N3CCOCC3)nc12 (racemic)	
73	2.7	9	28 (≈ 12.8 µg/mL)		CC(Nc1cccc(F)c1F)c1cc(C(=O)N(C)C)cn2c(=O)cc(N3CCOCC3)nc12 (racemic)	
8	2.1	10	930 (≈ 453 µg/mL)		CC(Nc1cc(F)cc(F)c1)c1cc(C(=O)N(C)CCO)cn2c(=O)cc(N3CCOCC3)nc12 (racemic)	
81					Cc1cccc(NC(C)c2cc(C)cn3c(=O)cc(N4CCOCC4)nc23)c1 (racemic)	
190					Cc1cc(C(C)Nc2ccc(F)cc2)c2nc(N3CCOCC3)cc(=O)n2c1 (racemic)	
10					CC(Nc1cccc(Cl)c1)c1cc(C(=O)NCCN(C)C)cn2c(=O)cc(N3CCOCC3)nc12 (racemic)	
7					CC(Nc1ccccc1Cl)c1cc(C(=O)NCCN(C)C)cn2c(=O)cc(N3CCOCC3)nc12 (racemic)	
12	1.8			0.2	CC(Nc1ccc(F)cc1)c1cc(C(=O)NCCN(C)C)cn2c(=O)cc(N3CCOCC3)nc12 (racemic)	
2	2			0.3	CC(Nc1cccc(F)c1)c1cc(C(=O)NCCN(C)C)cn2c(=O)cc(N3CCOCC3)nc12 (racemic)	
23	1.9			0.8	CC(Nc1ccccc1F)c1cc(C(=O)NCCN(C)C)cn2c(=O)cc(N3CCOCC3)nc12 (racemic)	
74					CC(Nc1cccc(C(F)(F)F)c1)c1cc(C(=O)NCCN(C)C)cn2c(=O)cc(N3CCOCC3)nc12 (racemic)	
530					Cc1ccc(NC(C)c2cc(C(=O)NCCN(C)C)cn3c(=O)cc(N4CCOCC4)nc23)cc1 (racemic)	
156	2.4				CC(Nc1ccccc1)c1cc(C(=O)N(C)C)cn2c(=O)cc(N3CCOCC3)nc12 (single isomer, unassigned; (+))	Ratio IC50 (Homo sapiens [6]): 50; Ratio IC50 (Homo sapiens [7]): 550; IC50 [8]: 560 nM; IC50 [9]: 11 nM; IC50 [10]: 6000 nM; IC50 [11]: 110 nM; IC50 [12]: 9600 nM; Ratio IC50 (Homo sapiens [13]): 60
8	1.7			0.2	CC(Nc1ccccc1)c1cc(C(=O)NCCN(C)C)cn2c(=O)cc(N3CCOCC3)nc12 (single isomer, unassigned; (-))	IC50 [8]: 370 nM; IC50 [9]: 8 nM; IC50 [10]: 6900 nM; IC50 [11]: 85 nM; IC50 [12]: 2200 nM
4	2.7			0.9	CC(Nc1cccc(Cl)c1F)c1cc(C(=O)NCCN(C)C)cn2c(=O)cc(N3CCOCC3)nc12 (single isomer, unassigned; (-))	Ratio [14]: 83; Ratio [15]: 48; IC50 [8]: 92 nM; IC50 [9]: 7 nM; IC50 [10]: 670 nM; IC50 [11]: 51 nM; IC50 [12]: 970 nM; fraction unbound [16]: 0.016; fraction unbound [17]: 0.033; clearance [18]: 10 mL/min/kg; bioavailability [19]: 39%; inhibition in vivo at 50 mg/kg (Mus musculus [20]): 26%; inhibition in vivo at 50 mg/kg (Mus musculus [21]): 40%; concentration at 0.5 h [22]: 21 µM; concentration at 4 h [23]: 12 µM; Ratio IC50 (Homo sapiens [13]): 240
11	3.5	19			CC(Nc1cc(F)cc(Cl)c1)c1cc(C(=O)N(C)C)cn2c(=O)cc(N3CCOCC3)nc12 (single isomer, unassigned; (-))	
11		13	10 (≈ 4.75 µg/mL)		CC(Nc1cc(F)c(F)c(F)c1)c1cc(C(=O)N(C)C)cn2c(=O)cc(N3CCOCC3)nc12 (single isomer, unassigned; (-))	
25	2.9	15	46 (≈ 21.9 µg/mL)		CC(Nc1cc(F)cc(F)c1F)c1cc(C(=O)N(C)C)cn2c(=O)cc(N3CCOCC3)nc12 (single isomer, unassigned; (-))	
